Results reported in ChEMBL document CHEMBL1138590, “Discovery of novel dihydro-9,10-ethano-anthracene carboxamides as glucocorticoid receptor modulators” (Bioorg Med Chem Lett, 2009).

Assays:
Glucocorticoid receptor [1] = biological target: T1, Glucocorticoid receptor (Homo sapiens, UniProt P04150); experiment: Displacement of FITC-dexamethasone from human recombinant glucocorticoid receptor alpha by fluorescence polarization assay
T1 sequence (P04150 whole entry): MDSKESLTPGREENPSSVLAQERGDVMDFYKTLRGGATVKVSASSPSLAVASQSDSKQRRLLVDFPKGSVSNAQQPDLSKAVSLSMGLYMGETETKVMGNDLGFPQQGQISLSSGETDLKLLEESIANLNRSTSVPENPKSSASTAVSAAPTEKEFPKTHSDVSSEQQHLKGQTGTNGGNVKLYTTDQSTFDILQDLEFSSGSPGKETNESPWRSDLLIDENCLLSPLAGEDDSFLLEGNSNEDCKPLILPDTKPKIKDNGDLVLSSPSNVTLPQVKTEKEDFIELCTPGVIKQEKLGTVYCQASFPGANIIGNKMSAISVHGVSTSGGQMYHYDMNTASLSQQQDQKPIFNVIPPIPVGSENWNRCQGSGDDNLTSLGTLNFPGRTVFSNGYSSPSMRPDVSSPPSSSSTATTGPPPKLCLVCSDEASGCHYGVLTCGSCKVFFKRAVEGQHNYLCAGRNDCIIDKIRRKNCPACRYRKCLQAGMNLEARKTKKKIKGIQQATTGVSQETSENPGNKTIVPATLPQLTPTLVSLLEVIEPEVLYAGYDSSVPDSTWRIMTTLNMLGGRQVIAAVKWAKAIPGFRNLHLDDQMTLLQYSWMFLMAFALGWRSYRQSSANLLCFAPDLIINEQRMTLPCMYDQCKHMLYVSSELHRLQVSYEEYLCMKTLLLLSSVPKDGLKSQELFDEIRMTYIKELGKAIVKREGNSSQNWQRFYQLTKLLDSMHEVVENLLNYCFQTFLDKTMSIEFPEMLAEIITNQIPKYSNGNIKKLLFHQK

Glucocorticoid receptor [2] = biological target: T1, Glucocorticoid receptor; experiment: Transrepression activity at GR in PMA-stimulated human A549 cells assessed as inhibition of AP1 response element-induced luciferase reporter gene activity; type: cell-based
Estrogen receptor = biological target: T2, Estrogen receptor (Homo sapiens, UniProt P03372); experiment: Displacement of […] from estrogen receptor alpha by fluorescence polarization assay
T2 sequence (P03372 whole entry): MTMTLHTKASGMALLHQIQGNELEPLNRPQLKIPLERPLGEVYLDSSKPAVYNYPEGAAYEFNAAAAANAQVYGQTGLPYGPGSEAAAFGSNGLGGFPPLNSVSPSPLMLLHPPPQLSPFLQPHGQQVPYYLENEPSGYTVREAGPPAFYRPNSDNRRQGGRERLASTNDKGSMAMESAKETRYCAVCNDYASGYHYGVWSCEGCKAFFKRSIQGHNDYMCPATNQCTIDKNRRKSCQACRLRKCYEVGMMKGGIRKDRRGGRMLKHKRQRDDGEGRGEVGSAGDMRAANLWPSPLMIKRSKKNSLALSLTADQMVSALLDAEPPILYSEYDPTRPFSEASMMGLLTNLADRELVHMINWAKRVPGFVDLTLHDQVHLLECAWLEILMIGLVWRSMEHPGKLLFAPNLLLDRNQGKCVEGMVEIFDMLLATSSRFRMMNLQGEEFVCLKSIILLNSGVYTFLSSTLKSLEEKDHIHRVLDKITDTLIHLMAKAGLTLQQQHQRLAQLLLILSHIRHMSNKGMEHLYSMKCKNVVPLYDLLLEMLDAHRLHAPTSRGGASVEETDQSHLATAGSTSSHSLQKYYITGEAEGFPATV
Method in brief: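 Fluorescence polarization competition binding: the test compound competes with a fluorescently labelled ligand for binding to the full-length receptor or its ligand-binding domain. IC50 is fitted from the polarization signal with a four-parameter logistic equation. Ki is derived by Cheng–Prusoff, Ki = IC50/(1 + ligand concentration/Kd). Values are means of duplicate experiments.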

[3] = biological target: T3, Mineralocorticoid receptor (Homo sapiens) (UniProt P08235); experiment: Antagonist activity at mineralocorticoid receptor in human A549 cells assessed as inhibition of 1.25 nM aldosterone-induced effect at 0.1 uM; type: functional, cell-based
T3 sequence (whole entry): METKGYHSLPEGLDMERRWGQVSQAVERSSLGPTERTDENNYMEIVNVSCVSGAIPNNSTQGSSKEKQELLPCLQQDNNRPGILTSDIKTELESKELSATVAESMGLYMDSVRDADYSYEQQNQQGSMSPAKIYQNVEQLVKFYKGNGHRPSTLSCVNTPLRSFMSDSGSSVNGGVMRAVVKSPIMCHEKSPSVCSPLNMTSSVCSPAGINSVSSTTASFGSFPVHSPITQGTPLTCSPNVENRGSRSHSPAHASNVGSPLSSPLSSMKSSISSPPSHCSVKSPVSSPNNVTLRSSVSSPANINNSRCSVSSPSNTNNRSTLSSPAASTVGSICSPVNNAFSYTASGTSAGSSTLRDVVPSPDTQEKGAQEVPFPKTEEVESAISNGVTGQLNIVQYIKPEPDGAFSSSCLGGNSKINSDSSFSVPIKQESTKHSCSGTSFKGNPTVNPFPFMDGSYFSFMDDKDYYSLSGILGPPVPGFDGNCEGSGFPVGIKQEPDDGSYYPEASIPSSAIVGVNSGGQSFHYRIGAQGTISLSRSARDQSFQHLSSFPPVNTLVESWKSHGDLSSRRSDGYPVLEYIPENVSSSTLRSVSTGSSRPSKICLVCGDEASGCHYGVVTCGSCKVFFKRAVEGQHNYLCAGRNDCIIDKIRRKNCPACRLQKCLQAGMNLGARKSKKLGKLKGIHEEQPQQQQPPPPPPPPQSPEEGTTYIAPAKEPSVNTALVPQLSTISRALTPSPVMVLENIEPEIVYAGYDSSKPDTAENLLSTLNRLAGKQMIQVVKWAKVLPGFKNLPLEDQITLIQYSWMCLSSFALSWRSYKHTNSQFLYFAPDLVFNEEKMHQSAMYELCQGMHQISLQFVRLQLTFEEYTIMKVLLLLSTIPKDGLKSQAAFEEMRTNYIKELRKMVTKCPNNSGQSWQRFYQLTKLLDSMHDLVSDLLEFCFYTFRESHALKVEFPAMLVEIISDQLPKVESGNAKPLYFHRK

| Structure (SMILES) | Ki (Glucocorticoid receptor [1]) [nM] | EC50 (Glucocorticoid receptor [2]) [nM] | Ki (Estrogen receptor) [nM] | inhibition [3] [%] |
| --- | --- | --- | --- | --- |
| C[C@@]1(C(=O)Nc2nccs2)CC2c3ccccc3C1c1ccccc12 | 1.3 | 115 | 15000 | 3 |
| C[C@@]1(C(=O)Nc2nccs2)CC2(C#N)c3ccccc3C1c1ccccc12 | 0.9 | 243 | 26300 | 47 |
